Broadly, the IC50 is the concentration at which inhibition is half-maximal. One may read the ΔTm as the change in melting temperature against a reference sample.

Bounds are passed on as bounds.

The values that follow come from ChEMBL document CHEMBL1138229, “Novel cyano- and amidino-substituted derivatives of styryl-2-benzimidazoles and benzimidazo[1,2-a]quinolines. Synthesis, photochemical synthesis, DNA binding, and antitumor evaluation, part 3” (J Med Chem, 2007).

The test system of one assay is NCI-H460. Briefly: Antitumor activity against human H460 cells after 72 hrs by MTT assay. Type of assay: functional, cell-based. The following applies: NCI-H460, 72 h. In short, it runs like this: (§1)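 Cells from ATCC grown as monolayers in DMEM with 10% FBS, 2 mM L-glutamine, penicillin/streptomycin, 5% CO2, 37 °C. Seeded on day 0 at 1 × 10^4/mL (2 × 10^4/mL for MCF-7). Five 10-fold dilutions (10^-8 to 10^-4 mol/L) added, then 72 h exposure. MTT read at 570 nm; percent growth vs time-zero and untreated controls. IC50 by linear regression; quadruplicates, three experiments.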
(In general: Formazan colour is commonly taken as a measure of viable cells.)

Another assay relates to MIA PaCa-2. In words: Antitumor activity against human MiaPaCa2 cells after 72 hrs by MTT assay. Type of assay: functional, cell-based. The note with it: MIA PaCa-2, 72 h. In short, it runs like this: as §1
Another assay has as its system SW-620. In words: Antitumor activity against human SW620 cells after 72 hrs by MTT assay. The following applies: SW-620, 72 h. It counts as functional, cell-based. In short, it runs like this: as §1
A further assay has as its system HeLa. In words: Antitumor activity against human HeLa cells after 72 hrs by MTT assay. It counts as functional, cell-based. In outline:
as §1

Assay [1] is described as follows: Antiproliferative activity against human […] fibroblast after 72 hrs by MTT assay. It counts as functional. In short, it runs like this: as §1
Another assay concerns MCF7. In words: Antitumor activity against human MCF7 cells after 72 hrs by MTT assay. Type of assay: functional, cell-based. The note with it: MCF7, 72 h. In short, it runs like this: as §1
The test system of another assay is HEp-2. Briefly: Antitumor activity against human Hep2 cells after 72 hrs by MTT assay. Type of assay: functional, cell-based. The note with it: HEp-2, 72 h. In short, it runs like this:
as §1

The subject of another assay is DNA. Briefly: Binding affinity to calf thymus DNA by thermal melting temperature assay. The note with it: Bos taurus. It counts as nucleic-acid assay. In short, it runs like this:
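ct-DNA (as phosphate concentration) in sodium cacodylate buffer pH 7.0, I = 0.05 mol dm-3. Compound/polynucleotide ratio r = 0.3. Absorbance at 260 nm followed against temperature, ligand absorbance subtracted. Tm taken as transition midpoint by first derivative or tangent method. ΔTm = Tm(complex) − Tm(free DNA), averaged over at least two runs, error ±0.5 °C.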

`N#Cc1ccc2nc(/C=C/c3ccccc3)[nH]c2c1`: the IC50 stood at 3 µM with NCI-H460; 4 µM with MIA PaCa-2; 2.5 µM in the assay with SW-620; 2 µM in the assay on HeLa; 14 µM in assay [1]; 4 µM in the assay on MCF7.

As to `N=C(N)c1ccc2nc(/C=C/c3ccccc3Cl)[nH]c2c1`, the concentration for half-maximal inhibition (IC50) in the assay with MIA PaCa-2 was more than 100 µM; with SW-620, more than 100 µM; with HeLa, 7.5 µM; in assay [1], more than 100 µM; with MCF7, 22 µM; in the assay on HEp-2, 23 µM.

Turning to `Clc1ccccc1/C=C/c1nc2ccc(C3=NCCN3)cc2[nH]1`, the IC50 with MIA PaCa-2 was 17 µM; in the assay on SW-620 it was 14 µM; with HeLa, 4 µM; in assay [1], 42 µM; in the assay on MCF7, 5 µM; in the assay with HEp-2, 16 µM.

Consider `N=C(N)c1ccc2ccc3nc4ccccc4n3c2c1`, for which the half-inhibitory concentration (IC50) is 4.5 µM in the assay with MIA PaCa-2; 2.9 µM in the assay with SW-620; 4.9 µM with HeLa; 6.7 µM in assay [1]; 4 µM in the assay with MCF7; 4 µM with HEp-2. The ΔTm in the assay on DNA stood at 5.2 °C.

Take `CC(C)NC(=N)c1ccc2ccc3nc4ccccc4n3c2c1`: the IC50 was determined as 8.1 µM in the assay on MIA PaCa-2; 1.6 µM in the assay on SW-620; 1.7 µM in the assay with HeLa; 2.7 µM in assay [1]; 2.2 µM with MCF7; 1.6 µM in the assay on HEp-2. Also, the ΔTm with DNA worked out at 5 °C.

On to `COc1cccc2c1C(=O)c1c(O)c3c(c(O)c1C2=O)C[C@@](O)(C(=O)CO)C[C@@H]3O[C@H]1C[C@H](N)[C@H](O)[C@H](C)O1` [DOXORUBICIN], for which the IC50 was determined as 0.02 µM in the assay on MIA PaCa-2; 0.02 µM in the assay with SW-620; 0.04 µM in the assay on HeLa; 0.04 µM in the assay with MCF7; 0.04 µM in the assay with HEp-2.

As for `N=C(NN1CCOCC1)c1ccc2nc(/C=C/c3ccccc3)[nH]c2c1`, the 50% inhibitory concentration (IC50) in the assay with MIA PaCa-2 amounted to 16 µM; in the assay on SW-620 it was 12 µM; with HeLa it was 6 µM; in assay [1], 20 µM; with MCF7, 14 µM; with HEp-2 it was 13 µM. In the assay on DNA, the ΔTm came to 0.1 °C.

On to `N=C(NN1CCOCC1)c1ccc2ccc3nc4ccccc4n3c2c1`, for which the half-inhibitory concentration (IC50) in the assay with MIA PaCa-2 is 10 µM; in the assay with SW-620 it was 1.9 µM; in the assay on HeLa it was 7 µM; in assay [1], 17.7 µM; with MCF7, 6.7 µM; in the assay on HEp-2, 4.7 µM. Further, the thermal shift (ΔTm) with DNA worked out at 3.2 °C.

As for `N=C(N)c1ccc2nc(/C=C\c3ccccc3Cl)[nH]c2c1`, the IC50 was 85 µM in the assay with MIA PaCa-2; more than 100 µM in the assay with SW-620; 20 µM with HeLa; more than 100 µM in assay [1]; 38 µM in the assay with MCF7; 29 µM in the assay on HEp-2.

As for `COc1cc([C@@H]2c3cc4c(cc3[C@@H](O[C@@H]3O[C@@H]5CO[C@@H](C)O[C@H]5[C@H](O)[C@H]3O)[C@H]3COC(=O)[C@H]23)OCO4)cc(OC)c1O` [ETOPOSIDE], the half-maximal inhibitory concentration (IC50) in the assay with MIA PaCa-2 turned out to be 15 µM; in the assay on SW-620, 20 µM; with HeLa, 3 µM; with MCF7, 50 µM.

As to `c1ccc2c(c1)nc1ccc3ccc(C4=NCCN4)cc3n12`, the IC50 in the assay on MIA PaCa-2 stood at 5.6 µM; in the assay on SW-620 it was 1.4 µM; with HeLa, 7 µM; in assay [1], 7.8 µM; in the assay on MCF7, 5.3 µM; in the assay on HEp-2 it was 2.4 µM. The thermal shift (ΔTm) with DNA worked out at 3.6 °C.

As for `N=C(NN1CCOCC1)c1ccc2nc(/C=C\c3ccccc3)[nH]c2c1`, the IC50 in the assay on MIA PaCa-2 amounted to 47 µM; in the assay with SW-620, 22 µM; with HeLa, 13 µM; in assay [1] it was 22 µM; with MCF7 it was 25 µM; in the assay on HEp-2, 61 µM. Moreover, the ΔTm with DNA came to 1.3 °C.

On to `CC(C)NC(=N)c1ccc2nc(/C=C/c3ccccc3)[nH]c2c1`, for which the IC50 in the assay on MIA PaCa-2 was more than 100 µM; in the assay with SW-620 it was more than 100 µM; in the assay on HeLa it was 11 µM; in assay [1] it was more than 100 µM; in the assay on MCF7, 9 µM; in the assay with HEp-2, not below 100 µM. Further, the ΔTm in the assay with DNA came out at 1.1 °C.

With `CC(C)NC(=N)c1ccc2nc3ccc4ccccc4n3c2c1`, the IC50 in the assay on MIA PaCa-2 stood at 3 µM; with SW-620, 3 µM; in the assay with HeLa, 4 µM; in assay [1] it was 10 µM; in the assay on MCF7, 4 µM; in the assay on HEp-2, 4 µM. The ΔTm with DNA is 3.7 °C.

For `CC(C)NC(=N)c1ccc2nc(/C=C\c3ccccc3Cl)[nH]c2c1`, the IC50 is 28 µM with MIA PaCa-2; 29 µM with SW-620; 19 µM with HeLa; more than 100 µM in assay [1]; 35 µM in the assay on MCF7; 30 µM with HEp-2.

Regarding `N#Cc1ccc2nc3ccc4ccccc4n3c2c1`, the IC50 amounted to 13 µM with NCI-H460; 15 µM in the assay on MIA PaCa-2; 8 µM in the assay with SW-620; 0.05 µM with HeLa; 14 µM in assay [1]; 18 µM in the assay with MCF7.

Turning to `N=C(NN1CCOCC1)c1ccc2nc(/C=C/c3ccccc3Cl)[nH]c2c1`, the IC50 with MIA PaCa-2 came out at 5 µM; in the assay on SW-620, 4 µM; with HeLa, 3 µM; in assay [1] it was 7 µM; in the assay with MCF7, 4 µM; in the assay with HEp-2 it was 10 µM.

`CC(C)NC(=N)c1ccc2nc(/C=C\c3ccccc3)[nH]c2c1`: the 50% inhibitory concentration (IC50) in the assay with MIA PaCa-2 was 84 µM; with SW-620, 70 µM; in the assay on HeLa, 23 µM; in assay [1], more than 100 µM; in the assay on MCF7, 33 µM; in the assay with HEp-2, 81 µM. For the same molecule, the shift in melting temperature (ΔTm) in the assay with DNA came out at 1.2 °C.

Take `N=C(N)c1ccc2nc(/C=C/c3ccccc3)[nH]c2c1`: the IC50 in the assay with MIA PaCa-2 was more than 100 µM; with SW-620, 15 µM; with HeLa it was 2 µM; in assay [1], more than 100 µM; in the assay with MCF7, 29 µM; in the assay on HEp-2 it was 11 µM. For the same molecule, the ΔTm with DNA was found to be 0.7 °C.

Consider `N=C(N)c1ccc2nc(/C=C\c3ccccc3)[nH]c2c1`, for which the IC50 is more than 100 µM with MIA PaCa-2; 78 µM with SW-620; 5.4 µM in the assay on HeLa; more than 100 µM in assay [1]; 36 µM in the assay with MCF7; not below 100 µM in the assay with HEp-2. The shift in melting temperature (ΔTm) in the assay on DNA was -0.5 °C.

For `CC(C)NC(=N)c1ccc2nc(/C=C/c3ccccc3Cl)[nH]c2c1`, the IC50 with MIA PaCa-2 was 48 µM; with SW-620 it was 66 µM; with HeLa, 10 µM; in assay [1], more than 100 µM; in the assay on MCF7, 16 µM; in the assay with HEp-2, 70 µM.

Take `C(=C\c1nc2ccc(C3=NCCN3)cc2[nH]1)/c1ccccc1`: the concentration for half-maximal inhibition (IC50) was 19 µM in the assay on MIA PaCa-2; 16 µM with SW-620; 4 µM in the assay on HeLa; 21 µM in assay [1]; 7 µM in the assay with MCF7; 16 µM in the assay with HEp-2. The ΔTm with DNA was 1.4 °C.

For the molecule `Clc1ccccc1/C=C\c1nc2ccc(C3=NCCN3)cc2[nH]1`, the half-maximal inhibitory concentration (IC50) in the assay on MIA PaCa-2 was 62 µM; in the assay on SW-620, 46 µM; in the assay on HeLa, 11 µM; in assay [1] it was more than 100 µM; in the assay with MCF7, 23 µM; in the assay with HEp-2, not below 100 µM.

In the case of `N=C(N)c1ccc2nc3ccc4ccccc4n3c2c1`, the concentration for half-maximal inhibition (IC50) was 13 µM in the assay with MIA PaCa-2; 17 µM in the assay with SW-620; 5 µM in the assay on HeLa; 74 µM in assay [1]; 9 µM in the assay on MCF7; 13 µM with HEp-2. Besides, in the assay with DNA, the shift in melting temperature (ΔTm) came out at 3.6 °C.

On to `c1ccc2c(c1)ccc1nc3ccccc3n12`, for which the half-maximal inhibitory concentration (IC50) was 18 µM in the assay with MIA PaCa-2; 23 µM in the assay on SW-620; 12 µM in the assay on HeLa; 14 µM in assay [1]; 16 µM in the assay with MCF7; 15 µM with HEp-2.

Take `N#Cc1ccc2c(c1)nc1ccc3ccccc3n12`: the IC50 is 7 µM in the assay with NCI-H460; 7 µM in the assay with MIA PaCa-2; 2 µM in the assay on SW-620; 4 µM in the assay on HeLa; 5 µM in assay [1]; 21 µM in the assay with MCF7.

Turning to `N=C(NN1CCOCC1)c1ccc2nc(/C=C\c3ccccc3Cl)[nH]c2c1`, the half-inhibitory concentration (IC50) stood at 15 µM with MIA PaCa-2; 15 µM with SW-620; 7 µM with HeLa; 21 µM in assay [1]; 14 µM in the assay on MCF7; 9 µM in the assay on HEp-2.

As for `N#Cc1ccc(/C=C/c2nc3ccccc3[nH]2)cc1`, the IC50 with NCI-H460 came out at 20 µM; in the assay with MIA PaCa-2, 36 µM; with SW-620 it was 23 µM; with HeLa, 19 µM; in the assay with MCF7 it was 14 µM.
